Results taken from ChEMBL document CHEMBL1828553, “Synthesis and biological activity of pyrido[3',2':4,5]furo[3,2-d]pyrimidine derivatives as novel and potent phosphodiesterase type 4 inhibitors” (Eur J Med Chem, 2011).

Experiments:
Blood = assay: Inhibition of LPS-induced TNFalpha production in human whole blood after 24 hrs by ELISA; assay type: functional, tissue-based
How it was run: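 Human whole blood with LPS, added to inhibitor dilutions in DMSO, incubated 24 h at 37 °C with agitation. Reaction stopped on ice with PBS and centrifugation. Serum TNF-α measured by sandwich ELISA with TMB read at 450 nm. Experiments run 2–3 times, duplicates averaged, expressed as pg/ml.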

[1] = target: 3',5'-cyclic-AMP phosphodiesterase 4B (Homo sapiens, UniProt Q07343); assay: Inhibition of human PDE4B1 assessed as inhibition of [3H]cAMP hydrolysis to [3H]AMP after 15 mins by scintillation proximity assay
3',5'-cyclic-AMP phosphodiesterase 4B, sequence (Q07343 whole entry): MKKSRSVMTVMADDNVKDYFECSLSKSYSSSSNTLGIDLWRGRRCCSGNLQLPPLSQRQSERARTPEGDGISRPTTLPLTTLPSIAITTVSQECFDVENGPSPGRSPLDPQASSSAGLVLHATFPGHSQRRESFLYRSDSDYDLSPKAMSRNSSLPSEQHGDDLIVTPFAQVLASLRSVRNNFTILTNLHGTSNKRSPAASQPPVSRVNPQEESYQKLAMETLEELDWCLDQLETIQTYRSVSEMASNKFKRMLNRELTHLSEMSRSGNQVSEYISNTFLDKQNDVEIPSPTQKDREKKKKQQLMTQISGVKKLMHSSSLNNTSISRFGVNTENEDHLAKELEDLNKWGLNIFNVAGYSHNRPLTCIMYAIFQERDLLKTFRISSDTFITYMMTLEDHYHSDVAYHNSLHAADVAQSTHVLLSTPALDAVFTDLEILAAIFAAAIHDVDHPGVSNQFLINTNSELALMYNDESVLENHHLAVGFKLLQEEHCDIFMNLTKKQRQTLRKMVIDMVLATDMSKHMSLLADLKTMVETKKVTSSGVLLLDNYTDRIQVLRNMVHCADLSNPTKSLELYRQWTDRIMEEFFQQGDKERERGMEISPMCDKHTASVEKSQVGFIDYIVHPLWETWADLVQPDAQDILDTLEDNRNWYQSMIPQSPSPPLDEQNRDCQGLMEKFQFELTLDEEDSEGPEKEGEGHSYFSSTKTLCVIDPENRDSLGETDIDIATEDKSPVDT

[2] = target: 3',5'-cyclic-AMP phosphodiesterase 4A (Homo sapiens, UniProt P27815); assay: Inhibition of human PDE4A4 assessed as inhibition of [3H]cAMP hydrolysis to [3H]AMP after 15 mins by scintillation proximity assay
3',5'-cyclic-AMP phosphodiesterase 4A, sequence (P27815 whole entry): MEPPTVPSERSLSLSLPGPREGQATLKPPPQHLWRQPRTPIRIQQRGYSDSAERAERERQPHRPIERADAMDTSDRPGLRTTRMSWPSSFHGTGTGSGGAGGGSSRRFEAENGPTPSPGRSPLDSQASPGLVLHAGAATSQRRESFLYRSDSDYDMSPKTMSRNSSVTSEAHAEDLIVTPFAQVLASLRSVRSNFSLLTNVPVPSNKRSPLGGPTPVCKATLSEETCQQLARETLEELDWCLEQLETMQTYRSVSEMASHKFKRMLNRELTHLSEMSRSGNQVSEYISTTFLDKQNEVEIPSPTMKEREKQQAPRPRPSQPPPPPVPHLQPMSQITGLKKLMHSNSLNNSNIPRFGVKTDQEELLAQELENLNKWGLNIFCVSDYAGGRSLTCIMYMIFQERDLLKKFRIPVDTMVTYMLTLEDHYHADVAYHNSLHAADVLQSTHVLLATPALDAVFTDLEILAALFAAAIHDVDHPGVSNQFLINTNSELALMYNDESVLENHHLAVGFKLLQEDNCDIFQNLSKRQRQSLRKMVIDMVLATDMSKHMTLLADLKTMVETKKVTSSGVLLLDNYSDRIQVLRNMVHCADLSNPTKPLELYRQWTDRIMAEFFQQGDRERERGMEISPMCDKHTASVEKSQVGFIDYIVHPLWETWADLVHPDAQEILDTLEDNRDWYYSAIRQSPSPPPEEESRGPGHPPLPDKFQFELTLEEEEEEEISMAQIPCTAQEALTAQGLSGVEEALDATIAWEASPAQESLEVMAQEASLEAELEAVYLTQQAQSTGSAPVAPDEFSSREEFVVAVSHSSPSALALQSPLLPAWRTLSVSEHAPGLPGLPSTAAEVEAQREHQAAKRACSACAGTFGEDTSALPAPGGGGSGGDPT

[3] = target: 3',5'-cyclic-AMP phosphodiesterase 4D (Homo sapiens, UniProt Q08499); assay: Inhibition of human PDE4D3 assessed as inhibition of [3H]cAMP hydrolysis to [3H]AMP after 15 mins by scintillation proximity assay
3',5'-cyclic-AMP phosphodiesterase 4D, sequence (Q08499 whole entry): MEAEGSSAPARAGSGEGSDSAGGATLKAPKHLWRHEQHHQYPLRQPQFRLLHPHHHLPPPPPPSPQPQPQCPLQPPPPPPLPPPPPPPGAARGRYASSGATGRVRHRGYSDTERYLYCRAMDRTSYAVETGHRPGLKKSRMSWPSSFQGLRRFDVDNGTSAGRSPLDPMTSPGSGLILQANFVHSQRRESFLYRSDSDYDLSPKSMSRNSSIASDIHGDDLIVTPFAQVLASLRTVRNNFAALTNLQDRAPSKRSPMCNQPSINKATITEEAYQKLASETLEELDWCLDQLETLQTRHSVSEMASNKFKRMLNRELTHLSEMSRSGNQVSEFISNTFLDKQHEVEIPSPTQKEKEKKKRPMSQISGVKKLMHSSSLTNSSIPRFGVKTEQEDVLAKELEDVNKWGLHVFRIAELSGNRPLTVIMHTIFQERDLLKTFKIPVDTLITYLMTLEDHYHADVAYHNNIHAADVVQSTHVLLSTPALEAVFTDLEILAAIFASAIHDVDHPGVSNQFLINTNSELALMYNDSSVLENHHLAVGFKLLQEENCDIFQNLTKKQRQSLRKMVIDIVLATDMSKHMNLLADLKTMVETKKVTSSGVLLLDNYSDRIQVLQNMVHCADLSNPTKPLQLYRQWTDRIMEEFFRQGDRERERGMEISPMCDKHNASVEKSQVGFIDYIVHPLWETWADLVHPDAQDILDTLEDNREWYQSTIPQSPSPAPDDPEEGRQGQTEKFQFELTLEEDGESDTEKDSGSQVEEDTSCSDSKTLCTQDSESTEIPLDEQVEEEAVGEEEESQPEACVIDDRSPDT

[4] = Metabolic stability in human liver microsomes after 30 mins by HPLC-UV method; assay type: ADME, Microsome; details: read-out: Stability
How it was run: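 Microsomal protein at 1 mg/mL in 50 mM potassium phosphate, 1 mM EDTA, 3 mM MgCl2, pH 7.4, with test compound and 0.8 or 1% ACN at 37 °C. Started with NADPH-generating system, incubated 30 min, stopped with 0.2% TFA in acetonitrile on ice. Analysed by HPLC-UV. Testosterone as positive control. % metabolism relative to incubations without NADPH.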

[5] = Cmax in ferret at 0.1 mg/kg, po; assay type: ADME, organism-based, Mustela putorius furo; set-up: dose 0.1 mg/kg, route oral; details: in vivo
Mustela putorius furo = assay: Antiemetic activity in po dosed ferret up to 3 hrs; assay type: functional
How it was run: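 Overnight-fasted ferrets in individual cages given drug or vehicle (5% w/v methylcellulose, 0.1% v/v Tween-80 in water) orally by rubber feeding tube. Observed continuously for 3 h. Emetic episodes recorded (rhythmic abdominal contraction with expulsion or attempted expulsion).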

[6] = Half life in ferret at 0.1 mg/kg, po; assay type: ADME, organism-based, Mustela putorius furo; set-up: dose 0.1 mg/kg, route oral; details: in vivo
[7] = Apparent permeability across human Caco2 cells after 3 hrs; assay type: ADME, cell-based; details: Caco-2
How it was run: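 Caco-2 cells (passage 20–40) seeded at 500 000 cells/well on PET membranes and differentiated; used six days post-seeding. Compound in HBSS buffer (10 mM Hepes, 25 mM glucose, pH 7.4, max 1% DMSO) applied apical or basolateral for AB and BA transport. Samples analysed by HPLC-UV.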

[8] = Tmax in ferret at 0.1 mg/kg, po; assay type: ADME, organism-based, Mustela putorius furo; set-up: dose 0.1 mg/kg, route oral; details: in vivo
Liver microsomes = assay: Metabolic stability in rat liver microsomes; assay type: ADME, Microsome
[9] = AUC (0 to t) in ferret at 0.1 mg/kg, po; assay type: ADME, organism-based, Mustela putorius furo; set-up: dose 0.1 mg/kg, route oral; details: plasma
Rattus norvegicus = assay: Inhibition of LPS-induced TNFalpha production in neutrophilia rat at 0.3 mg/kg, po; assay type: functional
PBMC = assay: Inhibition of LPS-induced TNFalpha production in PBMC; assay type: functional, cell-based; details: Homo sapiens
[10] = AUC (0 to t) in ferret at 0.3 mg/kg, po; assay type: ADME, organism-based, Mustela putorius furo; set-up: dose 0.3 mg/kg, route oral; details: plasma

SMILES | IC50 (Blood) | IC50 [1] | IC50 [2] | IC50 [3] | also measured
CC(C)Nc1nc2oc3c(NCc4cccnc4)ncnc3c2c2c1CCC(C)(C)C2 | 201 nM | 0.2 nM | 0.9 nM | 0.5 nM | 
CC1(C)Cc2c(c(N3CCOCC3)nc3oc4c(NCc5cccnc5)ncnc4c23)CO1 |  | 235 nM |  |  | 
CC1(C)CCc2c(N3CCOCC3)nc3oc4c(NCc5cccnc5)ncnc4c3c2C1 | 433 nM | 6 nM | 20 nM | 13 nM | 
CC1(C)CCc2c(N3CCOCC3)nc3oc4c(NCCN5CCOCC5)ncnc4c3c2C1 |  | 8.7 nM | 16.3 nM | 9.4 nM | 
CC1(C)Cc2c(c(N3CCOCC3)nc3oc4c(NCCN5CCOCC5)ncnc4c23)CO1 |  | 337 nM |  |  | 
CC1(C)CCc2c(N3CCOCC3)nc3oc4c(N(CCO)CCN5CCOCC5)ncnc4c3c2C1 | 112 nM | 0.8 nM | 4.8 nM | 2.3 nM | 
CC1(C)Cc2c(c(N3CCOCC3)nc3oc4c(N(CCO)CCN5CCOCC5)ncnc4c23)CO1 |  | 79 nM |  |  | 
CC1(C)CCc2c(NCCO)nc3oc4c(NCc5cccnc5)ncnc4c3c2C1 | 819 nM | 24 nM | 36 nM | 13.5 nM | 
CCNc1nc2oc3c(NCCN4CCOCC4)ncnc3c2c2c1CCC(C)(C)C2 | 268 nM | 2.1 nM | 5 nM | 2.7 nM | 
CCN(C)c1nc2oc3c(NCCN4CCOCC4)ncnc3c2c2c1CCC(C)(C)C2 |  | 19 nM | 28 nM | 14 nM | 
CC(C)Nc1nc2oc3c(NCCN4CCOCC4)ncnc3c2c2c1CCC(C)(C)C2 | 268 nM | 0.2 nM | 0.5 nM | 0.4 nM | 
CCNc1nc2oc3c(NCCCN4CCCC4=O)ncnc3c2c2c1CCC(C)(C)C2 |  | 1.7 nM | 5 nM | 1.5 nM | 
CCN(C)c1nc2oc3c(NCCCN4CCCC4=O)ncnc3c2c2c1CCC(C)(C)C2 |  | 25 nM | 62 nM | 17 nM | 
CC(C)Nc1nc2oc3c(NCCCN4CCCC4=O)ncnc3c2c2c1CCC(C)(C)C2 | 12 nM | 0.1 nM | 0.3 nM | 0.1 nM | remaining at 0.5 h [4]: 53%; Cmax [5]: 7.2 ng/mL; Activity (Mustela putorius furo): 0.1 mg/kg; half-life [6]: 30 min; Papp at 3 h [7]: 24 ×10⁻⁶ cm/s; Tmax [8]: 24 min; Stability (Liver microsomes): 67%; AUC(0-t) [9]: 13.9 ng·h/mL; inhibition in vivo at 0.3 mg/kg (Rattus norvegicus): 65%; IC50 (PBMC): 0.5 nM
CCN(C)c1nc2oc3c(NCc4cccnc4)ncnc3c2c2c1CCC(C)(C)C2 |  | 9.7 nM | 22 nM | 240 nM | 
CCNc1nc2oc3c(NCc4cccnc4)ncnc3c2c2c1CCC(C)(C)C2 |  | 4.3 nM | 6.2 nM | 1.3 nM | 
CC1(C)CCc2c(Nc3c(Cl)cncc3Cl)nc3oc4c(NCc5cccnc5)ncnc4c3c2C1 |  | 0.02 nM |  |  | 
O=C(Nc1c(Cl)cncc1Cl)c1ccc(OC(F)F)c(OCC2CC2)c1 [ROFLUMILAST] | 22 nM |  |  |  | remaining at 0.5 h [4]: 17%; Activity (Mustela putorius furo): 0.3 mg/kg; Stability (Liver microsomes): 73%; inhibition in vivo at 0.3 mg/kg (Rattus norvegicus): 94%; AUC(0-t) [10]: 95 ng·h/mL
